Bioassay records from PubChem.
Most compounds without a hit are left out; they make up all but 3.8% or so of the library.
T cell HTS – modulators of CD8 T cell-vesicle binding, primary screen, mouse 2C CD8+ T cells, flow cytometry. response (vesicle binding), % at 7 µM. actives 0.068% (n = 330,000). 2C CD8+ T cell-vesicle binding; active compounds read low;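 active = response, share of CD8 T cells binding vesicles, and their 90th percentile fluorescence all below set limits, cut at about 80% in these data, passing the limit was not always enough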;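 note: values below 100% mean blocked vesicle binding to the CD8+ T cells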
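Material: murine 2C transgenic CD8+ T lymphocytes / Also added: QL9-peptide-loaded Drosophila micro-vesicles bearing Ld, ICAM-1 and B7-1 / Schedule: binding step 1.5 h, 37 °C, antibody labelling 20 min, ice / Signal: flow cytometry, PE anti-B7-1 (FL2) versus Alexa647 anti-CD8 (FL8), PFA-fixed / Evaluation: percent CD8+ FL2 mean versus row control / Benchmarks: naked versus QL9-loaded vesicles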
Exocytosis inh – LAMP-1 surface exposure blockers, TALL-104 cells – cell-based, flow cytometry, MLPCN library, primary screen; inhibition, % at 10 µM; TALL-104 LAMP-1 surface exposure; cells stimulated with thapsigargin and PMA; actives 0.66% (n = 360,000);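 active = inhibition above about 55%, limit read from the data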
MPTP block – mitochondrial permeability transition pore inhibitors, primary screen, biochemical, isolated mouse mitochondria, absorbance; inhibition, % at 10 µM; Ca2+ swelling absorbance, 30 min; actives 1.4% (n = 360,000);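 active = inhibition of 50% or more, scaled per plate between neutral and stimulator controls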;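 note: 0% = DMSO wells given calcium and 100% = 1 mM EGTA wells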
rCAG binder – binders of r(CAG) RNA repeats, primary screen, biochemical, fluorescence. r(CAG) RNA repeat, TO-PRO-1 dye displacement fluorescence. actives 1.3% (n = 370,000). inhibition, % at 3 µM. AID 651821, 2012;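 active = inhibition above the plate cutoff, the mean of all test compounds on that plate plus 3 SD, cut at about 35% in these data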;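 note: 0% = DMSO alone and 100% = 100 µM mitoxantrone as full dye displacement; higher means more dye released from RNA so lower well fluorescence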
V-ATPase pHluor – regulators of yeast V-ATPase proton pumping, primary screen, pHLuorin cytosolic pH fluorescence | S. cerevisiae | response, % at 10 µM | actives 0.37% (n = 350,000) | AID 504577, 2011; in the data active = response mostly above about 7.3%, no sharp cut-off; inactive = mostly below about 5.4%; note: actives read high
Beta2AR agonist – beta2AR agonists driving receptor internalization, primary screen, cell-based, FAP fluorogen, flow cytometry. Beta-2 adrenergic receptor (Homo sapiens), P07550. Am2.2-beta2AR cells. response, % (concentration not given with the values). actives 0.43% (n = 340,000);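 active = response above a set limit, near 3 SD of response in nonfluorescent compounds, cut at about 42% in these data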
Target sequence (P07550 whole entry, looked up): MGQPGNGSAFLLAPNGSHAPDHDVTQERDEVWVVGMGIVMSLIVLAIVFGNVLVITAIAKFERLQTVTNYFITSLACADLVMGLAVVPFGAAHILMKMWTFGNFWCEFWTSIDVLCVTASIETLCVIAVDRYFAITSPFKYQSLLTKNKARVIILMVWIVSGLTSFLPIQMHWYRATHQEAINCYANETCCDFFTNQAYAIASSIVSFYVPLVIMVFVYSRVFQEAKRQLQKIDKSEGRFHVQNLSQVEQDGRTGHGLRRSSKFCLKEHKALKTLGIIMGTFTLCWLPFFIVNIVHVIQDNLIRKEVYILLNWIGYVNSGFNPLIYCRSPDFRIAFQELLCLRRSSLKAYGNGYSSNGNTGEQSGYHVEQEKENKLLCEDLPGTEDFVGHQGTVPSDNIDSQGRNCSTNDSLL
VATPase regulator – yeast V-ATPase proton pumping modulators, confirmation, S. cerevisiae, pH-sensitive GFP, second cherry-pick. S. cerevisiae pHLuorin cytosolic pH, V-ATPase proton transport. actives 2% (n = 980). response, % at 10 µM. shares compounds with V-ATPase pHluor; in the data active = response above about 24%;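 note: plate controls were vehicle wells for no effect and positive control wells for full effect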
The depositor's hits bear a star.

`CCc1nc(N)c(C#N)c(-c2ccc(O)c(OC)c2)c1C` gave T cell HTS 227, Exocytosis inh 2, MPTP block 2, rCAG binder -4, V-ATPase pHluor -2 and Beta2AR agonist 2.
`CCn1c2ccccc2c2cc(C=NNC(=O)c3cc(-c4ccc(OC)cc4)n[nH]3)ccc21` gave rCAG binder 19.
Screening CCS(=O)(=O)NC(=O)C1(C)CCN1C(=O)C1(c2ccc(Cl)cc2)CC1 (stereo not drawn) returned Exocytosis inh 0, MPTP block -2 and rCAG binder 1.
For CC(Oc1cccc2cccnc12)C(=O)N/N=C/c1ccc2c(c1)OCO2 (stereo not drawn) the results were T cell HTS 580, Exocytosis inh -6, MPTP block 0, rCAG binder 1, V-ATPase pHluor 7.0*, Beta2AR agonist -26 and VATPase regulator 2.
Screening CCn1cc(C(=O)NC(C)C23CC4CC(CC(C4)C2)C3)cn1 (stereo not drawn) returned T cell HTS 187, Exocytosis inh -3, MPTP block 1, rCAG binder -4, V-ATPase pHluor 3 and Beta2AR agonist -1.
For Cc1sc2nc(COC(=O)c3ccc(O)cc3)[nH]c(=O)c2c1C the results were T cell HTS 314, Exocytosis inh 6, MPTP block 5, rCAG binder 8, V-ATPase pHluor 2 and Beta2AR agonist 3.
`O=S1(=O)c2c(cccc2N2CCC[C@H]2CO)OCCCN1C1CC1` gave rCAG binder 3.
For C[C@@H]1CN([C@H](C)CO)C(=O)CCCn2nncc2CO[C@H]1CN(C)Cc1cccc2c1OCCCO2 the results were Exocytosis inh -1, MPTP block -1, rCAG binder 3 and V-ATPase pHluor 2.
c1ccc(Cc2nnc3sc(-c4ccccn4)nn23)cc1 was read as T cell HTS 183, Exocytosis inh -1, MPTP block -1, rCAG binder 2, V-ATPase pHluor 11*, Beta2AR agonist -7 and VATPase regulator -2.
`OC1OC2COC(c3ccccc3)OC2C(O)C1O` (stereo not drawn) gave rCAG binder 0.
COc1ccccc1N1CCN(C2CCCN(S(=O)(=O)c3ccc(C)cc3)C2)CC1 (stereo not drawn) was read as T cell HTS 956, Exocytosis inh 4, MPTP block 0, rCAG binder -8, V-ATPase pHluor 10*, Beta2AR agonist -3 and VATPase regulator 2.
Cc1ccc(OC(C)C(=O)Nc2ccc(S(=O)(=O)Nc3cc(C)on3)cc2)cc1 (stereo not drawn) was read as T cell HTS 557, Exocytosis inh -4, MPTP block -1, rCAG binder 13, V-ATPase pHluor -1 and Beta2AR agonist 10.
Screening CCc1c(C#N)c(=O)[nH]c(=O)n1-c1ccccc1 returned T cell HTS 306, Exocytosis inh 17, MPTP block 2, rCAG binder 1, V-ATPase pHluor 10.0*, Beta2AR agonist 5 and VATPase regulator -1.
`COc1ccc(C)cc1NC(=O)C(OC(=O)CNC(=O)c1cccc(F)c1)c1ccccc1` (stereo not drawn) gave T cell HTS 168, Exocytosis inh -4, MPTP block 1, rCAG binder -1, V-ATPase pHluor 10*, Beta2AR agonist 6 and VATPase regulator 0.
For CC(Oc1ccccc1)C(=O)Nc1ccc(S(=O)(=O)Nc2nccs2)cc1 (stereo not drawn) the results were T cell HTS 458, Exocytosis inh -12, MPTP block 0, rCAG binder 10, V-ATPase pHluor 3 and Beta2AR agonist 4.
COC(=O)[C@H](CC(C)C)N(Cc1cn(Cc2ccc(C)cc2)nn1)S(=O)(=O)c1ccc(F)cc1Br was read as rCAG binder 0.
`COC(=O)C1=CC(=O)C=C(OC)[C@@]12Oc1cc(C)cc(OC)c1C2=O` gave rCAG binder -2.
`CC(/C=N\NC(=O)CSc1nnc(-c2ccc(Br)cc2)n1-c1ccccc1)=C\c1ccco1` gave rCAG binder 16.
For COCc1nc2sc(C)c(C)c2c(=O)[nH]1 the results were T cell HTS 413, Exocytosis inh 2, MPTP block -1, rCAG binder -2, V-ATPase pHluor 12*, Beta2AR agonist 0 and VATPase regulator 1.
`C[C@H](CO)N1C[C@H](C)[C@@H](CN(C)Cc2cccc3c2OCCCO3)OCc2cnnn2CCCC1=O` gave Exocytosis inh -3, MPTP block -2, rCAG binder 0, V-ATPase pHluor 9.4* and VATPase regulator 2.
For CCOC(=O)COn1c(=O)c[n+]([O-])c2ccccc21 the results were T cell HTS 200, Exocytosis inh 0, MPTP block 8, rCAG binder 2, V-ATPase pHluor 15*, Beta2AR agonist inactive and VATPase regulator -1.
Screening COc1cc(NC(=O)Cn2cnc3c(NCc4ccccc4)ncnc32)cc(OC)c1OC returned Exocytosis inh -2, MPTP block -1, rCAG binder 1, V-ATPase pHluor 11*, Beta2AR agonist -1 and VATPase regulator 2.
CC(C)(C)C(=O)Nc1ccc(S(=O)(=O)N2CCCC2)cc1 was read as T cell HTS 292, Exocytosis inh 3, MPTP block -1, rCAG binder -3, V-ATPase pHluor 8.5*, Beta2AR agonist 1 and VATPase regulator 0.
`O=C(Oc1ccccc1Cl)c1ccccc1` gave Exocytosis inh 7, MPTP block -1, rCAG binder 2, V-ATPase pHluor 13*, Beta2AR agonist 0 and VATPase regulator 4.
Screening C1=Cc2ccccc2Nc2ccccc21 returned T cell HTS 174, Exocytosis inh 0, MPTP block 0, rCAG binder 0, V-ATPase pHluor 12*, Beta2AR agonist 2 and VATPase regulator 1.
Screening Cn1ncc(Br)c1C(=O)N1CCCC1 returned T cell HTS 353, Exocytosis inh -2, MPTP block 0, rCAG binder -3, V-ATPase pHluor -2 and Beta2AR agonist -2.
For O=[N+]([O-])c1ccc(S(=O)(=O)c2ccccc2)nc1 the results were T cell HTS 113, Exocytosis inh 34, MPTP block 0, rCAG binder 0, V-ATPase pHluor 3 and Beta2AR agonist 30.
`FC(F)(F)c1cc(C(F)(F)F)n2nc(-c3sccc3-n3cccc3)cc2n1` gave T cell HTS 275, Exocytosis inh 0, MPTP block -4, rCAG binder 0, V-ATPase pHluor 12*, Beta2AR agonist 13 and VATPase regulator -2.
